In brackets after ≈: the same amount, converted by molar mass. Activity calls are given as the source filed them. The calls are words filed in the database; no cut-off is given here.
What was measured:
Format in all cases: functional
Enterococcus sp. = assay: Antimicrobial activity against Enterococcus sp. by Alamar blue assay
In short: (§1)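 1:2 serial dilution in liquid culture; compound dissolved in DMSO or EtOH. Bacteria grown in TSB+ (5 g/L NaCl); C. albicans in Sabouraud or TSB+. Alamar Blue redox indicator read by colour: blue/purple means growth inhibited, bright pink means growth.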

Staphylococcus aureus [1] = assay: Antimicrobial activity against methicillin-resistant Staphylococcus aureus by agar extract inclusion assay
In short: (§2)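 Compound dissolved in DMSO or EtOH and mixed into Mueller Hinton agar cooled to 50 °C. Agar serially diluted 1:2 with more cooled agar. Pathogens spotted on the surface at about 2.5 × 10⁵ cells/mL inoculum. Plates incubated overnight at 37 °C and scored for growth inhibition to give the MIC.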

Candida albicans [2] = assay: Antimicrobial activity against Candida albicans by Alamar blue assay; in short: as §1
Staphylococcus aureus [3] = assay: Antimicrobial activity against methicillin-resistant Staphylococcus aureus by Alamar blue assay; in short: as §1
Candida albicans [4] = assay: Antimicrobial activity against Candida albicans by agar extract inclusion assay; in short: as §2

Row | Structure (SMILES) | MIC (Enterococcus sp.) [µg/mL] | MIC (Staphylococcus aureus [1]) [µg/mL] | Activity (Candida albicans [2]) | Activity (Staphylococcus aureus [3]) | MIC (Candida albicans [4]) [µg/mL] | MIC (Candida albicans [2]) [µg/mL] | MIC (Staphylococcus aureus [3]) [µg/mL]
1 | CC(C)CCCCCC(=O)N[C@H](Cc1ccc(O)cc1)C(=O)N[C@@H](CO)C(=O)N[C@H](CC(C)C)C(=O)N[C@@H](Cc1c[nH]c2ccccc12)C(=O)N[C@@H](CCCNC(=N)N)C(=O)O [TAURAMAMIDE] | 0.1 (≈ 0.116 µM) | 200 (≈ 231 µM) | inactive | inactive | 50 (≈ 57.9 µM) |  | 
2 | CCOC(=O)[C@H](CCCNC(=N)N)NC(=O)[C@H](Cc1c[nH]c2ccccc12)NC(=O)[C@@H](CC(C)C)NC(=O)[C@H](CO)NC(=O)[C@@H](Cc1ccc(O)cc1)NC(=O)CCCCCC(C)C [TAURAMAMIDE ETHYL ESTER] | 0.1 (≈ 0.112 µM) | 9.4 (≈ 10.5 µM) |  |  | 75 (≈ 84.1 µM) | 200 (≈ 224 µM) | 25 (≈ 28 µM)
